# Reference: ChEMBL document CHEMBL1156791, “Antimicrobial activity of small beta-peptidomimetics based on the pharmacophore model of short cationic antimicrobial peptides” (J Med Chem, 2010)
# Assays:
# [1] = Stability in aqueous solution at pH7.4 after 48 hrs; type: physicochemical; conditions: buffer, pH 7.4, 48 h
# [2] = tested on: Escherichia coli; assay: Antimicrobial activity against Escherichia coli ATCC 25922; type: functional
# [3] = Hemolytic activity in human RBC assessed as hemolysis at 1000 ug/ml after 1 hr; type: ADME, cell-based; conditions: erythrocyte
# [4] = Stability in presence of alpha-chymotrypsin after 48 hrs; type: ADME
# Summary of the method: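 Digestion with α-chymotrypsin (2 μg/mL final) of 100 μg/mL compound in 100 mM Tris-HCl with 10 mM CaCl2. Aliquots taken at 0, 15, 30, 60, 120, 240 min, 24 and 48 h. Quenched with 10% acetic acid plus atenolol external standard, then quantified by LC-MS/MS in positive MRM mode, in duplicate. Remaining compound expressed relative to enzyme-free control.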
compound,measurement,setting,value
N=C(N)NCCC[C@H](NC(=O)C(CN)(CCC1CCCCC1)CCC1CCCCC1)C(N)=O,Stability,[1],Stable
same,MBC,[2],289 µM
same,MIC,[2],144 µM
same,Activity,[3],Non-toxic
same,Stability,[4],Stable
